hiPSC survival: hiPSC single-cell survival enhancement. ATPlite luminescence; 100% = ROCK inhibitor wells, 0% = DMSO. survival enhancement, % at 20 µM. 360,000 compounds, 0.044% hits. AID 602274; in the data active means survival enhancement above about 18%;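 further: cells exposed to compounds for 16 hours before the ATP read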
CHOP inhibitor: inhibitors of CHOP induction in ER stress response; CHO-K1 CHOP-promoter luciferase, tunicamycin-induced, 15-18 h; inhibition, % at 10 µM; 220,000 compounds, 3.8% hits;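 active means compounds that reduced the stress-induced luciferase reporter signal by more than about 70% of percent inhibition, limit read from the data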;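 further: 0% = tunicamycin plus vehicle and 100% = wells without tunicamycin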
UPR XBP1 act: adaptive UPR (XBP1) activation | 330,000 compounds, 0.33% hits | AID 463104 | activation, % at 20 µM | CHO-XBP1 luciferase reporter, IRE1-XBP1 UPR activation, luminescence; percent of tunicamycin response, DMSO as zero;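 active means versus positive control, 20 µM dose yields 30% or more activation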;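 further: 100% = tunicamycin at 10 µg/mL and 0% = DMSO only wells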
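Material: CHO cell line with stable XBP1 luciferase reporter; schedule: 16-18 h cell attachment at 37 °C, then 6 h compound exposure; signal: glow luminescence from Steady-Glo reagent; medium: serum-containing F12 medium, 10% FBS; benchmarks: tunicamycin 10 µg/mL and vehicle-only wells; read-out: percent activation relative to tunicamycin reference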
CHOP UPR activ: activators of apoptotic arm of unfolded protein response (CHOP); CHO-CHOP luciferase reporter, UPR activation, luminescence; percent of tunicamycin response over DMSO baseline; activation, % at 10 µM; 330,000 compounds, 0.34% hits;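 active means at 10 µM dose, activation of 40% or more, normalized to positive control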;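 further: 100% = tunicamycin at 10 µg/mL and 0% = DMSO alone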
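Material: CHO-CHOP cells, stable luciferase reporter of PERK-eIF2a-CHOP signalling; quantity: 500 reporter cells seeded per well; buffer or medium: F12 medium containing 10% fetal bovine serum; compound: one dose, 10 µM in 0.5% DMSO; incubation: 6 h compound treatment, 37 °C; measured by: Steady-Glo luciferase luminescence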
Cardio protect: myocardial damage modulation in H9c2 cells; protection from H2O2 cell death, % at 20 µM; H9c2 cardiomyocytes, H2O2 injury protection, ATPLite, 2 h; 360,000 compounds, 0.63% hits;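 active means compounds giving at least 50% protection of heart cells from peroxide-induced death in the single-dose screen, raw or plate-pattern-corrected value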;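 further: 0% = DMSO wells with peroxide and 100% = DMSO wells without peroxide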
CHOP UPR conf: confirmation of apoptotic unfolded protein response (CHOP) activators. activation, % at 10 µM. shares compounds with CHOP UPR activ. CHO-CHOP cells, CHOP-luciferase reporter luminescence; percent of tunicamycin response, DMSO as zero. 1,000 compounds, 64% hits; in the data active means activation above about 33%;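 further: 0% = DMSO wells and 100% = tunicamycin 10 µg/mL wells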
XBP1 UPR conf: confirmation of adaptive unfolded protein response (XBP1) activators | 1,000 compounds, 63% hits | activation, % at 20 µM | shares compounds with UPR XBP1 act | CHO-XBP1 IRE1-XBP1 luciferase reporter, luminescence;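 active means reporter signal at least 30% of the positive control's activation in two or more of four replicate wells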;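 further: plate controls were DMSO negative control for no effect and tunicamycin 10 µg/mL positive control for full effect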
* = called active by the depositor; . = no result given. The sample as a whole holds a higher share of hits than the screen did.

SMILES | hiPSC survival | CHOP inhibitor | UPR XBP1 act | CHOP UPR activ | Cardio protect | CHOP UPR conf | XBP1 UPR conf
Cc1c(C#N)c(NC(=O)CCl)n(Cc2ccc(F)cc2)c1C | -2 | -92 | 0 | 65* | -9 | 74* | .
c1ccc(N=Nc2ccc3cccccc2-3)cc1 | 1 | . | 83* | 67* | -14 | 21 | 60*
CN(/N=C\c1ccc(O)c(O)c1)c1nc(-c2ccccc2)cc(-c2ccccc2)n1 | 4 | 103* | 66* | 112* | 0 | 93* | 98*
COc1ccc(N(C(=O)Cc2cccs2)C(C(=O)NC2CCCC2)c2ccncc2)cc1OC (stereo not given) | 0 | . | 6 | -1 | -4 | . | .
CCN(CC)CCN1CNC(=S)NC1 | 4 | . | . | . | 2 | . | .
O=C(NCCN1CCC(n2c(=O)[nH]c3ccccc32)CC1)C(c1ccccc1)c1ccccc1 | 0 | . | . | . | . | . | .
CCCS(=O)(=O)NC(=O)C1(C)CCN(C(=O)c2ccc3c(c2)OCO3)C1 (stereo not given) | -2 | . | . | . | 0 | . | .
CCC(=O)CN(Cc1cc(OC)ccc1OC)S(=O)(=O)c1ccccc1Br | 1 | . | 2 | 3 | -4 | . | .
CCOc1ccc(-n2nc3ccc(NC(=O)c4ccc5c(c4)OCCO5)cc3n2)cc1 | -1 | 76* | 155* | 73* | -4 | 20 | 122*
COc1ccc(-c2cc(=O)oc3c(C)c(OC(=O)c4cccs4)ccc23)cc1 | 0 | 80* | 80* | 66* | 40 | 89* | 114*
CCOC(=O)Cc1csc(/N=C/c2c(O)n(-c3ccc(C)c(C)c3)c(=O)c3ccccc23)n1 | -2 | 59 | 95* | 66* | 1 | 63* | 155*
COc1cc(N/N=C(\C)c2ccc(O)c(C)c2)nc(-c2ccccc2)n1 | -1 | -3 | 6 | 0 | 4 | . | .
Cc1ccc(NC(=O)c2cnc(SCC(=O)NCC3CCCO3)n(C)c2=O)cc1C (stereo not given) | 0 | . | -4 | 51* | -8 | 24 | .
CCc1cccc2c(C(=S)N3CCCC3)c[nH]c12 | -2 | -17 | 5 | 1 | -1 | . | .
Cc1ccc2c(c1)C(c1ccc([N+](=O)[O-])cc1)=NNC(c1ccc(Br)cc1)=N2 | -1 | 94* | 84* | 75* | 3 | 25 | 74*
COc1cc([C@H]2c3[nH]c4ccccc4c3C[C@H]3C(=O)N4[C@@H](c5cc(OC)c(OC)c(OC)c5)c5[nH]c6ccccc6c5C[C@H]4C(=O)N23)cc(OC)c1OC | -2 | 96* | 153* | 88* | 20 | 109* | 118*
O=C(Nc1ccccc1)c1nn(-c2cccc(C(F)(F)F)c2)ccc1=O | 0 | 0 | -5 | 2 | -1 | . | .
Cc1cc(N2CCN(c3ccccc3)CC2)nc(-n2nc(C)cc2C)n1 | -1 | -111 | 13 | 52* | -7 | 4 | .
O=C(Nc1cc(S(=O)(=O)N2CCOCC2)ccc1Cl)c1ccncc1 | 11 | . | 1 | -2 | 1 | . | .
O=[N+]([O-])c1ccc(Cl)c(-c2ccc(/C=N/c3c(-c4ccco4)nc4ccccn34)o2)c1 | 1 | 54 | 90* | 74* | 10 | 0 | 95*
C/C(=N\Nc1ncnc2sc(C)c(C)c12)c1ccccn1 | 0 | . | 97* | 97* | 17 | 88* | 122*
CCN(CC)CCNc1cc(C)c(C#N)c2nc3ccccc3n12 | -1 | . | -2 | -2 | 8 | . | .
CC(C)C[C@@H]1COc2cc(N3CCSCC3)ccc2S(=O)(=O)N1 | -1 | . | . | . | . | . | .
COc1ccc(S(=O)(=O)N(C)C[C@@H]2OCc3cn(nn3)CCCC(=O)N([C@H](C)CO)C[C@H]2C)cc1 | 4 | . | . | . | 6 | . | .
CC1(C)Cc2c(sc3c2c(=N)n(Cc2ccco2)c(=O)n3Cc2ccc(Cl)cc2)CO1 | -2 | 62 | 0 | 0 | -5 | . | .
SMILES | hiPSC survival | CHOP inhibitor | UPR XBP1 act | CHOP UPR activ | Cardio protect | CHOP UPR conf | XBP1 UPR conf
Cc1c(C#N)c(NC(=O)CCl)n(Cc2ccccc2)c1C | -2 | -12 | -5 | 113* | -12 | 57* | .
CCCn1nc(NC(=O)c2cccs2)c2cc3cc(OC)ccc3nc21 | 0 | 29 | 6 | 9 | 20 | . | .
Cc1nc(NC(=O)C(C)(C)C)sc1C(=O)Cn1cc(CCCC#N)nn1 | 1 | . | . | . | . | . | .
Nc1nc(Nc2ccccc2F)nc(NCc2ccco2)c1[N+](=O)[O-] | 0 | 20 | 11 | 2 | -1 | . | .
O=C(Nc1nc(-c2ccc(F)c(F)c2)cs1)Nc1ccc(F)cc1F | -1 | . | 74* | 47* | -5 | 53* | 123*
COc1ccccc1CCNC(=O)C1CC(=O)N(c2ccccc2F)C1 (stereo not given) | 3 | . | . | . | 16 | . | .
O=C(NC1CCCC1)C(c1ccc(Cl)cc1)N(Cc1ccc(F)cc1)C(=O)CCl (stereo not given) | 0 | 46 | 8 | 113* | -10 | 88* | .
O=c1[nH]nc(Cc2ccc(Cl)cc2)c2ccccc12 | 12 | 54 | -1 | 2 | 41 | . | .
O=CC1=C(c2ccccc2)Oc2ccccc2O1 | 0 | . | 37* | 67* | -18 | 72* | 33*
CC(C)(Oc1ccc(Cl)cc1)C(=O)NCc1n[nH]c(=O)c2ccccc12 | 0 | . | -1 | 0 | 29 | . | .
COc1ccc(-n2nc(C#N)c(Cl)cc2=O)cc1 | -1 | 101* | -6 | 149* | -23 | 73* | .
COc1ccc(/C=C2\SC(=S)N(CCC(=O)Nc3cccc(O)c3)C2=O)cc1 | 0 | . | 0 | 12 | -8 | . | .
Cc1cc(C)nc(SCc2ccc(C(=O)N/N=C/c3cccc(O)c3O)cc2)n1 | 2 | -5 | 53* | 140* | 42 | 77* | 52*
COc1ccc(-c2csc3nc(-c4ccc(C)cc4)oc(=O)c23)cc1OC | -1 | 63 | 59* | 57* | -4 | 32 | 42*
CCCCCCCCN1C(=O)[C@H](CC(=O)NCc2cccc3ccccc23)C[C@@]2(C(=O)OCC)CCCC=C12 | 0 | . | . | . | . | . | .
COc1ccccc1N1C(=O)C=C(Sc2nc(C)cc(C)n2)C1=O | 0 | 32 | 2 | 62* | -17 | 56* | .
NC(=O)c1sc2nc3c(c(-c4ccco4)c2c1N)CCC3 | 1 | 66 | 0 | -3 | 13 | . | .
N#Cc1c(N2CCCC(O)C2)nc(N)c2c(N)nc3c(c12)CC(=O)N3C12CC3CC(CC(C3)C1)C2 (stereo not given) | -4 | -101 | 25 | 46* | -22 | 20 | .
NS(=O)(=O)c1ccc(N/N=C/c2cn(-c3ccccc3)nc2-c2ccccc2)c([N+](=O)[O-])c1 | 0 | 10 | 78* | 104* | -17 | 0 | 75*

High-throughput results: PubChem, several laboratories
